In ChEMBL document CHEMBL1141288, “Antimalarial and antituberculous poly-O-acylated jatrophane diterpenoids from Pedilanthus tithymaloides” (J Nat Prod, 2007):
Converted amounts (≈) assume the structure as drawn. The source made the active and inactive calls. The rule behind the calls is not given here.

How the values were obtained:
Plasmodium falciparum [1] = assay: Antimalarial activity against Plasmodium falciparum K1 by microculture radioisotope assay; format: functional, organism-based
How it was run: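 The P. falciparum K1 strain is multidrug-resistant and was kept in continuous culture. In vitro activity was measured by the microculture radioisotope technique.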

[2] = tested on: Mycobacterium tuberculosis; assay: Antitubercular activity against Mycobacterium tuberculosis H37Ra by alamar blue microplate assay; format: functional
Candida albicans [3] = assay: Antifungal activity against Candida albicans ATCC 90028 at 50 ug/mL by tetrazolium/formazan assay; format: functional, organism-based
How it was run: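 Candida albicans ATCC 90028 tested with a tetrazolium/formazan assay. Compounds were run at 50 µg/mL. Amphotericin B served as the positive control and DMSO as the negative control.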

Plasmodium falciparum [4] = assay: Antimalarial activity against Plasmodium falciparum K1 at 10 ug/mL by microculture radioisotope assay; format: functional, organism-based
Candida albicans [5] = assay: Antifungal activity against Candida albicans ATCC 90028 by tetrazolium/formazan assay; format: functional, organism-based

Row | SMILES | IC50 (Plasmodium falciparum [1]) | MIC [2] | Activity (Candida albicans [3]) | Activity (Plasmodium falciparum [4]) | IC50 (Candida albicans [5])
1 | CC(=O)O[C@@H]1/C(C)=C/CC(C)(C)[C@@H](OC(C)=O)[C@@H](OC(C)=O)C(=O)/C(C)=C\[C@H]2[C@@H](OC(=O)c3ccccc3)[C@@H](C)[C@H](OC(C)=O)[C@]12OC(C)=O | 4 µM | 50 µg/mL (≈ 71.6 µM) |  |  | 
2 | CC(=O)O[C@H]1C[C@@H](OC(=O)c2ccccc2)/C(C)=C\[C@H]2[C@@H](OC(=O)c3ccccc3)[C@@H](C)[C@H](O)[C@]2(OC(C)=O)[C@H](O)[C@@](C)(O)/C=C/C1(C)C | 5.9 µM | 12.5 µg/mL (≈ 18.4 µM) | inactive |  | 
3 | CC(=O)O/C1=C(\C)[C@@H](O)[C@H]2[C@@H](OC(=O)c3ccccc3)[C@@H](C)[C@H](OC(C)=O)[C@]2(OC(C)=O)[C@H](OC(C)=O)/C(C)=C/CC(C)(C)[C@@H](OC(C)=O)[C@H]1OC(C)=O | 5.8 µM | 50 µg/mL (≈ 65.9 µM) | inactive |  | 
4 | C[C@H]1[C@@H](O)O[C@@H]2O[C@@]3(C)CC[C@H]4[C@H](C)CC[C@@H]1[C@@]24OO3 [ARTENIMOL] | 0.0036 µM |  |  |  | 
5 | CC(=O)O[C@H]1C[C@@H](O)/C(C)=C\[C@H]2[C@@H](OC(=O)c3ccccc3)[C@@H](C)[C@H](O)[C@]2(OC(C)=O)[C@H](O)[C@@](C)(O)/C=C/C1(C)C |  | 100 µg/mL (≈ 174 µM) | inactive | inactive | 
6 | C[C@@H]1[C@H](O)[C@@H](C)/C=C/C=C/C=C/C=C/C=C/C=C/C=C/[C@H](O[C@@H]2O[C@H](C)[C@@H](O)[C@H](N)[C@@H]2O)C[C@@H]2O[C@](O)(C[C@@H](O)C[C@@H](O)[C@H](O)CC[C@@H](O)C[C@@H](O)CC(=O)O[C@H]1C)C[C@H](O)[C@H]2C(=O)O (stereo in doubt) [AMPHOTERICIN B] |  |  |  |  | 0.068 µg/mL (≈ 0.0736 µM)
7 | NC[C@H]1O[C@H](O[C@H]2[C@H](O)[C@@H](O[C@H]3O[C@H](CO)[C@@H](O)[C@H](N)[C@H]3O)[C@H](N)C[C@@H]2N)[C@H](O)[C@@H](O)[C@@H]1O [KANAMYCIN] |  | 2.5 µg/mL (≈ 5.16 µM) |  |  | 
8 | CC(=O)O/C1=C(\C)[C@@H](O)[C@H]2[C@@H](OC(=O)c3ccccc3)[C@@H](C)[C@H](O)[C@]2(OC(C)=O)[C@H](OC(C)=O)/C(C)=C/CC(C)(C)[C@@H](OC(C)=O)[C@H]1OC(C)=O | 6 µM | 100 µg/mL (≈ 140 µM) |  |  | 
9 | NNC(=O)c1ccncc1 [ISONIAZID] |  | 0.1 µg/mL (≈ 0.729 µM) |  |  | 
